One experiment concerns Enterobacter cloacae. The experiment can be described thus: In vitro minimum inhibitory concentration for Enterobacter cloacae (ATCC-27508) by agar dilution method. The conditions noted are these: Enterobacter cloacae; read-out: MIC. The experiment is classed as functional. In a few lines: (§1)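 Two-fold serial dilutions of each compound dispersed in Mueller-Hinton agar; plates spot-inoculated with 2 μL of standard test strain at 10^7 CFU/mL, incubated 37 °C for 20 h; MIC read as lowest concentration inhibiting growth.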
Background: Agar dilution tests growth on a series of plates holding different concentrations.

Another experiment concerns Klebsiella aerogenes. The experiment can be described thus: In vitro minimum inhibitory concentration for Enterobacter aerogenes (ATCC-29751) by agar dilution method. The experiment is classed as functional. The settings on record: Klebsiella aerogenes; read-out: MIC. In a few lines: as §1
A further experiment has as its system Klebsiella pneumoniae. The experiment can be described thus: In vitro minimum inhibitory concentration for Klebsiella pneumoniae (ATCC-10031) by agar dilution method. In kind it is functional. The settings on record: Klebsiella pneumoniae; read-out: MIC.
For another experiment, the system named is Proteus vulgaris. Kind of experiment: In vitro minimum inhibitory concentration for Proteus vulgaris (ATCC-6059) by agar dilution method. The experiment is classed as functional. The conditions noted are these: Proteus vulgaris; read-out: MIC. In outline: as §1
Experiment [1] relates to Pseudomonas aeruginosa. The experiment can be described thus: In vitro minimum inhibitory concentration for Pseudomonas aeruginosa (ATCC-27853) by agar dilution method. In kind it is functional. The settings on record: Pseudomonas aeruginosa; read-out: MIC. In a few lines: as §1
For experiment [2], the system named is Pseudomonas aeruginosa. Kind of experiment: In vitro minimum inhibitory concentration for Pseudomonas aeruginosa (ATCC 10145) by agar dilution method. The experiment is classed as functional. In outline: as §1
Experiment [3] concerns Staphylococcus epidermidis. The experiment can be described thus: In vitro minimum inhibitory concentration for Staphylococcus epidermidis (ATCC-12228) by agar dilution method. In kind it is functional. The conditions noted are these: Staphylococcus epidermidis; read-out: MIC. In outline: as §1
In another experiment the test system is Escherichia coli. The experiment can be described thus: In vitro minimum inhibitory concentration for Escherichia coli (ATCC-10536) by agar dilution method. In kind it is functional. The settings on record: Escherichia coli; read-out: MIC. In a few lines:
as §1

The next experiment concerns Salmonella typhimurium. Kind of experiment: In vitro minimum inhibitory concentration for Salmonella Typhimurium (ATCC-14028) by agar dilution method. In kind it is functional, Salmonella enterica subsp. enterica serovar Typhimurium. The conditions noted are these: Salmonella enterica; read-out: MIC. In outline:
as §1

Another experiment concerns Serratia marcescens. Kind of experiment: In vitro minimum inhibitory concentration for Serratia marcescens (ATCC-27117) by agar dilution method. In kind it is functional. The settings on record: Serratia marcescens; read-out: MIC. In a few lines:
as §1

In another experiment the test system is Staphylococcus aureus. Kind of experiment: In vitro minimum inhibitory concentration for Staphylococcus aureus (ATCC 6538p) by agar dilution method. The experiment is classed as functional. The settings on record: Staphylococcus aureus, ATCC 6538p; read-out: MIC. In outline: as §1
The test system of the next experiment is Citrobacter freundii. The experiment can be described thus: In vitro minimum inhibitory concentration for Citrobacter freundii (ATCC-8090) by agar dilution method. The experiment is classed as functional. The conditions noted are these: Citrobacter freundii; read-out: MIC. In outline: as §1

SMILES strings stand for the structures. In brackets after ≈: the same amount, converted by molar mass.

`CCn1cc[n+]2c(SCC3=C(C(=O)[O-])N4C(=O)C(NC(=O)/C(=N\OC(C)(C)C(=O)O)c5cnc(N)s5)C4SC3)nc(N)cc12` (centres undefined): the MIC – broadly, the lowest concentration found to suppress growth – was found to be 0.02 µg/mL (≈ 0.0302 µM) with Enterobacter cloacae; 2 µg/mL (≈ 3.02 µM) in the experiment with Klebsiella aerogenes; 0.06 µg/mL (≈ 0.0907 µM) in the experiment with Klebsiella pneumoniae; 0.06 µg/mL (≈ 0.0907 µM) in the experiment with Proteus vulgaris; 2 µg/mL (≈ 3.02 µM) in the experiment with Pseudomonas aeruginosa [1]; 4 µg/mL (≈ 6.04 µM) against Pseudomonas aeruginosa [2]. In addition, the MIC came out at 2 µg/mL (≈ 3.02 µM) in [3]; 0.06 µg/mL (≈ 0.0907 µM) in the experiment with Escherichia coli; 0.13 µg/mL (≈ 0.196 µM) with Salmonella typhimurium; 0.13 µg/mL (≈ 0.196 µM) in the experiment with Serratia marcescens; 4 µg/mL (≈ 6.04 µM) with Staphylococcus aureus; 0.06 µg/mL (≈ 0.0907 µM) in the experiment with Citrobacter freundii.

Regarding `CC[n+]1c(N)cc(N)nc1SCC1=C(C(=O)[O-])N2C(=O)C(NC(=O)/C(=N\OC(C)(C)C(=O)O)c3cnc(N)s3)C2SC1` (centres undefined), the MIC was 0.03 µg/mL (≈ 0.047 µM) in the experiment with Enterobacter cloacae; 2 µg/mL (≈ 3.14 µM) in the experiment with Klebsiella aerogenes; 0.06 µg/mL (≈ 0.0941 µM) with Klebsiella pneumoniae; 0.03 µg/mL (≈ 0.047 µM) with Proteus vulgaris; 1 µg/mL (≈ 1.57 µM) in the experiment with Pseudomonas aeruginosa [1]; 2 µg/mL (≈ 3.14 µM) in the experiment on Pseudomonas aeruginosa [2]. The MIC is 1 µg/mL (≈ 1.57 µM) in [3]; 0.06 µg/mL (≈ 0.0941 µM) with Escherichia coli; 0.25 µg/mL (≈ 0.392 µM) in the experiment on Salmonella typhimurium; 0.13 µg/mL (≈ 0.204 µM) in the experiment on Serratia marcescens; 2 µg/mL (≈ 3.14 µM) in the experiment on Staphylococcus aureus; 0.13 µg/mL (≈ 0.204 µM) in the experiment on Citrobacter freundii.

For `C[n+]1cccnc1SCC1=C(C(=O)[O-])N2C(=O)C(NC(=O)/C(=N\OC(C)(C)C(=O)O)c3cnc(N)s3)C2SC1` (centres undefined), the MIC with Enterobacter cloacae was found to be 0.25 µg/mL (≈ 0.421 µM); in the experiment with Klebsiella aerogenes, 16 µg/mL (≈ 27 µM); in the experiment on Klebsiella pneumoniae, 0.5 µg/mL (≈ 0.842 µM); in the experiment on Proteus vulgaris it was 0.13 µg/mL (≈ 0.219 µM); in the experiment on Pseudomonas aeruginosa [1], 8 µg/mL (≈ 13.5 µM); with Pseudomonas aeruginosa [2], 8 µg/mL (≈ 13.5 µM). Also, the MIC in [3] is 64 µg/mL (≈ 108 µM); in the experiment with Escherichia coli, 1 µg/mL (≈ 1.68 µM); in the experiment with Salmonella typhimurium, 1 µg/mL (≈ 1.68 µM); in the experiment with Serratia marcescens, 2 µg/mL (≈ 3.37 µM); in the experiment with Staphylococcus aureus, 128 µg/mL (≈ 216 µM); in the experiment with Citrobacter freundii it was 8 µg/mL (≈ 13.5 µM).

In the case of `Cn1cn[n+]2c(SCC3=C(C(=O)[O-])N4C(=O)C(NC(=O)/C(=N\OC(C)(C)C(=O)O)c5cnc(N)s5)C4SC3)nc(N)cc12` (centres undefined), the MIC with Enterobacter cloacae was determined as 0.02 µg/mL (≈ 0.0308 µM); in the experiment with Klebsiella aerogenes, 1 µg/mL (≈ 1.54 µM); with Klebsiella pneumoniae it was 0.06 µg/mL (≈ 0.0925 µM); with Proteus vulgaris, 0.06 µg/mL (≈ 0.0925 µM); in the experiment with Pseudomonas aeruginosa [1], 2 µg/mL (≈ 3.08 µM); in the experiment with Pseudomonas aeruginosa [2], 4 µg/mL (≈ 6.17 µM). The MIC was found to be 1 µg/mL (≈ 1.54 µM) in experiment [3]; 0.06 µg/mL (≈ 0.0925 µM) with Escherichia coli; 0.25 µg/mL (≈ 0.385 µM) with Salmonella typhimurium; 0.25 µg/mL (≈ 0.385 µM) in the experiment with Serratia marcescens; 8 µg/mL (≈ 12.3 µM) in the experiment with Staphylococcus aureus; 0.13 µg/mL (≈ 0.2 µM) with Citrobacter freundii.

With `Cn1cc[n+]2c(SCC3=C(C(=O)[O-])N4C(=O)C(NC(=O)/C(=N\OC(C)(C)C(=O)O)c5cnc(N)s5)C4SC3)nc(N3CCOCC3)cc12` (centres undefined), the MIC turned out to be 0.06 µg/mL (≈ 0.0836 µM) in the experiment on Enterobacter cloacae; 8 µg/mL (≈ 11.1 µM) in the experiment on Klebsiella aerogenes; 0.25 µg/mL (≈ 0.348 µM) in the experiment with Klebsiella pneumoniae; 0.25 µg/mL (≈ 0.348 µM) in the experiment with Proteus vulgaris; 4 µg/mL (≈ 5.57 µM) in the experiment on Pseudomonas aeruginosa [1]; 8 µg/mL (≈ 11.1 µM) against Pseudomonas aeruginosa [2]. The MIC in experiment [3] is 2 µg/mL (≈ 2.79 µM); with Escherichia coli, 0.25 µg/mL (≈ 0.348 µM); in the experiment on Salmonella typhimurium, 0.5 µg/mL (≈ 0.697 µM); in the experiment with Serratia marcescens, 0.5 µg/mL (≈ 0.697 µM); with Staphylococcus aureus, 8 µg/mL (≈ 11.1 µM); in the experiment on Citrobacter freundii, 0.5 µg/mL (≈ 0.697 µM).

For the compound `CN[n+]1c(N)cc(N)nc1SCC1=C(C(=O)[O-])N2C(=O)C(NC(=O)/C(=N\OC(C)(C)C(=O)O)c3cnc(N)s3)C2SC1` (centres undefined), the MIC worked out at 0.13 µg/mL (≈ 0.204 µM) in the experiment with Enterobacter cloacae; 16 µg/mL (≈ 25.1 µM) with Klebsiella aerogenes; 0.25 µg/mL (≈ 0.391 µM) in the experiment with Klebsiella pneumoniae; 0.03 µg/mL (≈ 0.047 µM) in the experiment on Proteus vulgaris; 8 µg/mL (≈ 12.5 µM) with Pseudomonas aeruginosa [1]; 8 µg/mL (≈ 12.5 µM) against Pseudomonas aeruginosa [2]. Further, the MIC in experiment [3] is 16 µg/mL (≈ 25.1 µM); in the experiment on Escherichia coli, 0.5 µg/mL (≈ 0.783 µM); in the experiment on Salmonella typhimurium it was 1 µg/mL (≈ 1.57 µM); in the experiment with Serratia marcescens it was 1 µg/mL (≈ 1.57 µM); in the experiment on Staphylococcus aureus, 32 µg/mL (≈ 50.1 µM); in the experiment on Citrobacter freundii, 0.5 µg/mL (≈ 0.783 µM).

For `CN(C)c1cc2n(C)cc[n+]2c(SCC2=C(C(=O)[O-])N3C(=O)C(NC(=O)/C(=N\OC(C)(C)C(=O)O)c4cnc(N)s4)C3SC2)n1` (centres undefined), the MIC stood at 0.06 µg/mL (≈ 0.0888 µM) in the experiment with Enterobacter cloacae; 4 µg/mL (≈ 5.92 µM) in the experiment with Klebsiella aerogenes; 0.13 µg/mL (≈ 0.192 µM) in the experiment with Klebsiella pneumoniae; 0.25 µg/mL (≈ 0.37 µM) with Proteus vulgaris; 4 µg/mL (≈ 5.92 µM) in the experiment with Pseudomonas aeruginosa [1]; 8 µg/mL (≈ 11.8 µM) in the experiment with Pseudomonas aeruginosa [2]. Moreover, the MIC was found to be 1 µg/mL (≈ 1.48 µM) in experiment [3]; 0.13 µg/mL (≈ 0.192 µM) in the experiment on Escherichia coli; 0.5 µg/mL (≈ 0.74 µM) with Salmonella typhimurium; 0.5 µg/mL (≈ 0.74 µM) in the experiment on Serratia marcescens; 2 µg/mL (≈ 2.96 µM) in the experiment with Staphylococcus aureus; 0.25 µg/mL (≈ 0.37 µM) with Citrobacter freundii.

The values above are taken from ChEMBL document CHEMBL1127395, “Synthesis and antimicrobial activity of novel 3-[(aminopyrimidiniumyl)thio]methyl cephalosporins” (1994).
